pIC50: −log10 of the molar value. In brackets after ≈: the same amount, converted by molar mass. Activity calls are given as the source filed them. No cut-off for these calls is given here.
What was measured:
[1] = tested on: MDA-MB-231; test: Cytotoxicity against human MDA-MB-231 cells assessed as reduction in cell viability up to 20 uM after 24 hrs by MTT assay; format: functional, cell-based
Summary of the method: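 Cells were grown as adherent monolayers at 37 °C in 5% CO2: SKOV3 in advanced DMEM, DU145 and MB231 in RPMI-1640 with glutamine and 10% FBS. They were seeded at 2000–7500 cells/well, treated on day 1 for 24 h with drug in DMSO (final DMSO <0.1%), then given MTT at 0.83 mg mL−1 final overnight. After SDS/HCl lysis, A570 was read as percent of drug-free control; five replicate wells.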

[2] = tested on: HT-29; test: Cytotoxicity against human HT-29 cells assessed as reduction in cell viability after 72 hrs by MTT assay; format: functional, cell-based; details: HT-29, 72 h
Summary of the method: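 HT29 cells were cultured in RPMI-1640 with glutamine and 10% FBS, seeded at 2000–7500 cells/well, and exposed for 72 h to drug in DMSO (final DMSO <0.1%). MTT was added at 0.83 mg mL−1 final and incubated overnight, then cells were lysed in SDS/HCl and read at 570 nm. Survival was expressed as percent of drug-free control; five replicate wells.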

[3] = Cytotoxicity against HEK293FT cells assessed as reduction in cell viability up to 20 uM; format: cell-based; details: human
[4] = Aqueous solubility of the compound after 1 hrs by HPLC-UV method; format: physicochemical; details: deionized water
Summary of the method: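 Shaken in tubes at 25 °C for 1 h, protected from light, then filtered through 0.2 μm filters; filtrate diluted in deionized water and quantified by reversed-phase HPLC-UV (C18 column, room temperature, methanol/water 70:30 v/v, 1.0 mL min−1).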

[5] = tested on: HEK293; test: Toxicity in HEK293 cells assessed as effect on total protein up to 200 uM after 10 mins; format: cell-based; details: human, hek293, 10 min
Summary of the method: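 HEK293-mock cells were exposed to 100 or 200 μM for 10 min, and total cellular protein was then measured.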

[6] = Toxicity in ip dosed DBA/2 mouse assessed as reduction in 15% body weight administered as daily dose for 3 days; format: organism-based; details: in vivo
Summary of the method: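 Adult male DBA/2 mice were dosed i.p. at 10 mL kg−1, with 5 per group. Controls (n = 8) received saline. MTD was the dose allowing 15% median body-weight loss with no toxic deaths or marked change in general signs within 3 days.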

[7] = molecular target: T1, Organic anion transporter 3 (Homo sapiens, UniProt Q8TCC7); test: Inhibition of human OAT3 expressed in HEK293 cells assessed as 6-CF uptake after 5 mins by fluorescence assay; format: cell-based; details: for inhibition (INH): human, hek293, 5 min
T1 sequence (Q8TCC7 whole entry): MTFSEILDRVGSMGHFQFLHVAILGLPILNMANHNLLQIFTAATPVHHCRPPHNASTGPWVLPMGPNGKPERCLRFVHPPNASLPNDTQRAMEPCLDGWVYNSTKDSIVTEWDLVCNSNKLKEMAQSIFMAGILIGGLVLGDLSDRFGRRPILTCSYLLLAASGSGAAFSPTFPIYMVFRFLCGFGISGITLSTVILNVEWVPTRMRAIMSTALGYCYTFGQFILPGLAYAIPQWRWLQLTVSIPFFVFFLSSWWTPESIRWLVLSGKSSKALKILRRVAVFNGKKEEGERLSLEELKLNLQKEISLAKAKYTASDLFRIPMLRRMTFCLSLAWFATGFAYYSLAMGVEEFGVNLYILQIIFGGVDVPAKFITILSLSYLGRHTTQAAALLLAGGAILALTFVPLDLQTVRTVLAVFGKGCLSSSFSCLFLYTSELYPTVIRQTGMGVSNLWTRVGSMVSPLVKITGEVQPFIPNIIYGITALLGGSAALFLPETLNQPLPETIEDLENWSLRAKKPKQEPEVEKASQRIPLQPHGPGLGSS
Summary of the method: (§1)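 Stably transfected HEK293 cells (human OAT1, OAT3, OCT1, OCT2, OATP1B3, OATP2B1) and mock cells were assayed 16 h after seeding in HEPES uptake buffer, pH 7.2, with fluorescent probe ± compound. Incubation was 5 min for OAT1/3 and OATPs, and 10 min for OCT1/2. Reference inhibitors were probenecid (OATs), quinine (OCTs) and rifampicin (OATPs). Uptake was stopped with ice-cold PBS and cells were lysed in Tris/Triton. Fluorescence was normalised to BCA protein; triplicates, repeated 2–3 times.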

[8] = tested on: HEK293; test: Cytotoxicity against HEK293 cells assessed as reduction in cell viability up to 200 uM after 10 mins by MTT assay; format: cell-based; details: human, hek293, 10 min
Summary of the method: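 HEK293-mock cells were exposed to 100 or 200 μM for 10 min. MTT was added at 0.83 mg mL−1 final and incubated overnight. Cells were lysed in 15% SDS/0.015 M HCl and absorbance was read at 570 nm. Viability is given as % of drug-free controls.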

[9] = molecular target: T2, Solute carrier family 22 member 2 (Homo sapiens, UniProt O15244); test: Inhibition of human OCT2 expressed in HEK293 cells assessed as Asp+ uptake after 10 mins by fluorescence assay; format: cell-based; details: for inhibition (INH): human, hek293, 10 min; summary of the method: as §1
T2 sequence (O15244 whole entry): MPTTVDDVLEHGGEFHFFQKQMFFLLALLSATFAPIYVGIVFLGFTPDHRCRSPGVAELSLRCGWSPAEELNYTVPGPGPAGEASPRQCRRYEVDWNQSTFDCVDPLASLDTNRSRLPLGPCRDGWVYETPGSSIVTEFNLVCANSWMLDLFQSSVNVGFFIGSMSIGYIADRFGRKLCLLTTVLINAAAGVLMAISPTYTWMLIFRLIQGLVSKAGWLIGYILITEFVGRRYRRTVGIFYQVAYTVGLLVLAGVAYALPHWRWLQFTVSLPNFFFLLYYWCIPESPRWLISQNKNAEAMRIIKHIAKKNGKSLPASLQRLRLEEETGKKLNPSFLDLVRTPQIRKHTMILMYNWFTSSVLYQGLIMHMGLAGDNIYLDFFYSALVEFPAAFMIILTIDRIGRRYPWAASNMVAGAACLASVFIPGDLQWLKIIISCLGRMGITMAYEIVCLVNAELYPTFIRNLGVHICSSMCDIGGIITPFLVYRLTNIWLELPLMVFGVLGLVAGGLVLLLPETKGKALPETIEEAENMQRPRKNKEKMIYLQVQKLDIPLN

SMILES | Activity [1] | pIC50 [2] | Activity [3] | solubility at 1 h [4] | Activity [5] | MTD at 72 h [6] | pIC50 [7] | inhibition (INH) [7] | Activity [8] | pIC50 [9] | inhibition (INH) [9]
COc1ccc(/C=C\c2cc(OC)c(OC)c(OC)c2)cc1O[C@@H]1O[C@H](CO)[C@@H](O)[C@H](O)[C@H]1O | Active | 5.16 | Toxic | 1830 µg/mL (≈ 3820 µM) | Non-Toxic | 400 mg/kg | < 3.70 | Dose-dependent effect | Non-Toxic | < 3.70 | Dose-dependent effect
COc1ccc(/C=C\c2cc(OC)c(OC)c(OC)c2)cc1O [COMBRETASTATIN A4] | Active | 6.14 | Toxic | 3 µg/mL (≈ 9.48 µM) | Non-Toxic | 25 mg/kg | 4.79 | Dose-dependent effect | Non-Toxic | 4.21 | Dose-dependent effect

Reference: ChEMBL document CHEMBL4257448, “Deciphering the origins of molecular toxicity of combretastatin A4 and its glycoconjugates: interactions with major drug transporters and their safety profiles in vitro and in vivo” (Medchemcomm, 2017)
